Entries after “also recorded” stand apart in the source; their conditions may differ. Read-outs that look alike come from different tables or passages of the source.

The source of these data is article PMC3940414 (Journal of Medicinal Chemistry, 2014).

The target in data set [1] is T1, rFAAH (Rattus norvegicus, UniProt P97612).
T1 sequence (P97612 30-579 limits assumed): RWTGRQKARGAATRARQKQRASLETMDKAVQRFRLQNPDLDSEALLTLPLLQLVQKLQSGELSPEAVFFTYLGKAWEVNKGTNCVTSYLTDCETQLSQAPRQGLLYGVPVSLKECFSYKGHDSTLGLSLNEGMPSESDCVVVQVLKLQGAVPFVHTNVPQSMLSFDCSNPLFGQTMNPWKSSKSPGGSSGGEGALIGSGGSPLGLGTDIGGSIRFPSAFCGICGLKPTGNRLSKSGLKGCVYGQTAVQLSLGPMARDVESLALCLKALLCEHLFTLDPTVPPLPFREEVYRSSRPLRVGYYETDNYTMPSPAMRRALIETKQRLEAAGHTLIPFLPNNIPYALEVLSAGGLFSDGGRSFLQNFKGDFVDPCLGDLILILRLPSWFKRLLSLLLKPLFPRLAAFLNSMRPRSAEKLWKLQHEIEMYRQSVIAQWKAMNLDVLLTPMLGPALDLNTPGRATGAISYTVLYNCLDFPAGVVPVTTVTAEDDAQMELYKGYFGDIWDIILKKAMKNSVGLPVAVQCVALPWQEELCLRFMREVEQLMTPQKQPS
Type of data set: biochemical.

In data set [2] the target is T1, rFAAH. As to the kind of experiment: Lineweaver–Burk kinetic analysis. Type of data set: biochemical. To be noted: after 3 h preincubation with the enzyme.
Data set [3] concerns the target T2, purified recombinant rat FAAH (Rattus norvegicus, UniProt P97612).
T2 sequence (P97612 30-579 limits assumed): T1 sequence (P97612 30-579 limits assumed)
Kind of data set: Reversibility of FAAH inhibition by dialysis dilution. To be noted: 3 h preincubation 22 °C, then dialysis 4 °C, 18 h, 370-fold, pH 9. Type of data set: biochemical. An outline of the steps: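 Purified recombinant rat FAAH (E. coli-expressed) in pH 9.0 Tris/EDTA/glycerol/Triton X-100/Hepes buffer, preincubated 3 h at 22 °C with test compound (final 80, 100 or 150 nM) or DMSO. Triplicate pre-dialysis activity assay, then dialysis (10 000 MW cutoff) against PBS, 4 °C, 18 h, stirred. Post-dialysis activity assayed in triplicate and expressed as % of DMSO control.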

The subject of data set [4] is lipid amides in the brain. To be noted: mice, i.p.; cited from earlier work.
The test system of data set [5] is cannabinoid CB1 receptor. To be noted: background statement, ref not given; cited from earlier work.
Data set [6] concerns cannabinoid CB2 receptor. To be noted: background statement, ref not given; cited from earlier work.
The subject of data set [7] is vanilloid (TRP) receptors. To be noted: background statement, ref not given; cited from earlier work.
Data set [8] concerns common P450 metabolism enzymes. To be noted: background statement, ref not given; cited from earlier work.
Data set [9] concerns human ether-a-go-go related gene product (hERG). To be noted: background statement, ref not given; cited from earlier work.
Data set [10] deals with analgesia. To be noted: cited from earlier work.
The nature of data set [11]: Recovery of thioesters from assay buffer and enzymatic assays. Type of data set: physicochemical. To be noted: for recovery from the assay buffer: 6 h.
Data set [12] has as its system endogenous brain levels of FAAH substrates (AEA, OEA, PEA). Kind of data set: Brain lipid levels after i.p. inhibitor administration. It is filed as in vivo. To be noted: mice, 3 h post i.p. 30 mg/kg, relative to reversible inhibitor 2.
Data set [13] relates to neuropathic pain. To be noted: cited from earlier work.
Setting [14] is: enzyme–inhibitor preincubation 0–6 h.

In the case of `O=C(CCCCCCc1ccccc1)c1ncc(-c2ccccn2)o1` [compound 2], in [1] (setting [14]), the “time-dependent change of inhibition potency (in words)” value was “does not display time-dependent inhibition”. In addition, the “mode of inhibition (Lineweaver–Burk)” value in data set [2] is “reversible, competitive”. In addition, the “recovery of enzyme activity after dialysis dilution” value (“recovery of enzyme activity” below) in data set [3] is “restored full enzyme activity; also recorded: nearly full recovery of enzyme activity”. The “duration of elevation of brain lipid amides” value (“duration” below) in data set [4] is 2 to 3 h. Moreover, in data set [5], the “binding to CB1 receptor” value was “does not bind”. Further, in data set [6], the “binding to CB2 receptor” value is recorded as “does not bind”. Also, the “binding to vanilloid (TRP) receptors” value in [7] was “does not bind”. The “inhibition of common P450 metabolism enzymes” value in data set [8] is recorded as “does not significantly inhibit”. The “inhibition of hERG” value in data set [9] is “does not significantly inhibit”. Moreover, the analgesic effect entry in data set [10] is recorded as “induces analgesia”.
As for `COC(=O)c1ccc(-c2cnc(C(=O)CCCCCCc3ccccc3)o2)nc1` [compound 3], the “mode of inhibition (Lineweaver–Burk)” value in data set [2] was “reversible, competitive”.
As for `CSC(=O)c1ccc(-c2cnc(C(=O)CCCCCCc3ccccc3)o2)nc1` [compound 5], in data set [1], the “time-dependent change of inhibition potency (in words)” value was “did not exhibit this time-dependent increase”. For the same molecule, in data set [2], the “mode of inhibition (Lineweaver–Burk)” value is reported as “reversible, competitive”. Also, the “recovery from the assay buffer” value in data set [11] is “recovered unchanged”. In data set [11] (enzymatic assays), the “recovery from enzymatic assays” value is recorded as “recovered unchanged”.
Consider `N#Cc1ccc(-c2cnc(C(=O)CCCCCCc3ccccc3)o2)nc1` [compound 7], for which, in data set [1], the “time-dependent change of inhibition potency (in words)” value is recorded as “did not display time-dependent increases in potency”.
Turning to `COC(=N)c1ccc(-c2cnc(C(=O)CCCCCCc3ccccc3)o2)nc1` [compound 8], in [1], the “time-dependent change of inhibition potency (in words)” value is “did not display time-dependent increases in potency”.
Turning to `O=C(CCCCCCc1ccccc1)c1ncc(-c2ccc(CBr)cn2)o1` [compound 11], in data set [1] (setting [14]), the “time-dependent change of inhibition potency (in words)” value was “most pronounced time-dependent increase in potency”. Besides, the “mode of inhibition (Lineweaver–Burk)” value in data set [2] is “noncompetitive”. In [3], the “recovery of enzyme activity” value is “failing to restore FAAH activity; also recorded: little or no recovery of enzyme activity”. For the same molecule, in data set [12], the “increase of brain anandamide levels over that of 2” value (from here on “increase of brain anandamide levels”) was “approximately 2 fold”. Besides, in data set [4], the “duration” value is listed as > 6 h and the “time of peak brain lipid amide levels” value is 1.5 to 3 h. Moreover, the “activity in a mouse model of neuropathic pain” value in [13] is given as “long acting in vivo activity”.
On to `O=C(CCCCCCc1ccccc1)c1ncc(-c2ccc(CCl)cn2)o1` [compound 12], for which the “time-dependent change of inhibition potency (in words)” value in data set [1] (setting [14]) is “insensitive to preincubation”.
As for `N#CCc1ccc(-c2cnc(C(=O)CCCCCCc3ccccc3)o2)nc1` [compound 14], the “time-dependent change of inhibition potency (in words)” value in [1] (setting [14]) is reported as “did exhibit increases in potency”. In addition, the “mode of inhibition (Lineweaver–Burk)” value in [2] is “noncompetitive”. Besides, the “recovery of enzyme activity” value in [3] was “failing to restore FAAH activity; also recorded: little or no recovery of enzyme activity”. In data set [12], the “increase of brain anandamide levels” value is on record as “approximately 2 fold”. Moreover, in data set [4], the “duration” value is > 6 h and the “time of peak brain lipid amide levels” value was 1.5 to 3 h. Besides, the “activity in a mouse model of neuropathic pain” value in [13] was “long acting in vivo activity”.
Turning to `CSC(=O)Cc1ccc(-c2cnc(C(=O)CCCCCCc3ccccc3)o2)nc1` [compound 16], in data set [1], the “time-dependent change of inhibition potency (in words)” value is listed as “did not exhibit this time-dependent increase”. Moreover, the “mode of inhibition (Lineweaver–Burk)” value in [2] is “reversible, competitive”.
Turning to `COC(=N)Cc1ccc(-c2cnc(C(=O)CCCCCCc3ccccc3)o2)nc1` [compound 17], the “time-dependent change of inhibition potency (in words)” value in data set [1] (setting [14]) is reported as “did exhibit increases in potency”. For the same molecule, the “mode of inhibition (Lineweaver–Burk)” value in [2] was “noncompetitive”. Also, in [3], the “recovery of enzyme activity” value is “do not appear to be even slowly reversible”.
As for `CCOC(=O)/C=C/c1ccc(-c2cnc(C(=O)CCCCCCc3ccccc3)o2)nc1` [compound 18], in data set [2], the “mode of inhibition (Lineweaver–Burk)” value is “mixed kinetics”. Moreover, the “recovery of enzyme activity” value in data set [3] is on record as “did not restore enzyme activity”.
As for `N#C/C=C/c1ccc(-c2cnc(C(=O)CCCCCCc3ccccc3)o2)nc1` [compound 19], the “mode of inhibition (Lineweaver–Burk)” value in [2] is recorded as “mixed kinetics”. The “recovery of enzyme activity” value in data set [3] is “did not restore enzyme activity”.
Turning to `CCOS(=O)(=O)/C=C/c1ccc(-c2cnc(C(=O)CCCCCCc3ccccc3)o2)nc1` [compound 20], the “mode of inhibition (Lineweaver–Burk)” value in [2] was “noncompetitive”. The “increase of brain anandamide levels” value in data set [12] is recorded as “approximately 2 fold”.
Consider `CS(=O)(=O)/C=C/c1ccc(-c2cnc(C(=O)CCCCCCc3ccccc3)o2)nc1` [compound 21], for which the “mode of inhibition (Lineweaver–Burk)” value in data set [2] is reported as “noncompetitive”. Besides, the “increase of brain anandamide levels” value in [12] is “approximately 2 fold”.
Consider `C[S+]([O-])/C=C/c1ccc(-c2cnc(C(=O)CCCCCCc3ccccc3)o2)nc1` (stereo not shown) [compound 22], for which the “mode of inhibition (Lineweaver–Burk)” value in data set [2] was “noncompetitive”. Besides, the “increase of brain anandamide levels” value in data set [12] was “approximately 2 fold”.
For `CSC(=O)CCCCc1cnc(C(=O)CCCCCCc2ccccc2)o1` [compound 25], the “mode of inhibition (Lineweaver–Burk)” value in [2] is listed as “reversible, competitive”. For the same molecule, in data set [11], the “recovery from the assay buffer” value is given as “recovered unchanged”.
